Measured values pooled from the literature.
Target: Amine oxidase [flavin-containing] B (MAOB, Homo sapiens, UniProt P27338)
Read-out: enzyme activity
Mode: inhibitor
Residues used in one study (P27338 1-520): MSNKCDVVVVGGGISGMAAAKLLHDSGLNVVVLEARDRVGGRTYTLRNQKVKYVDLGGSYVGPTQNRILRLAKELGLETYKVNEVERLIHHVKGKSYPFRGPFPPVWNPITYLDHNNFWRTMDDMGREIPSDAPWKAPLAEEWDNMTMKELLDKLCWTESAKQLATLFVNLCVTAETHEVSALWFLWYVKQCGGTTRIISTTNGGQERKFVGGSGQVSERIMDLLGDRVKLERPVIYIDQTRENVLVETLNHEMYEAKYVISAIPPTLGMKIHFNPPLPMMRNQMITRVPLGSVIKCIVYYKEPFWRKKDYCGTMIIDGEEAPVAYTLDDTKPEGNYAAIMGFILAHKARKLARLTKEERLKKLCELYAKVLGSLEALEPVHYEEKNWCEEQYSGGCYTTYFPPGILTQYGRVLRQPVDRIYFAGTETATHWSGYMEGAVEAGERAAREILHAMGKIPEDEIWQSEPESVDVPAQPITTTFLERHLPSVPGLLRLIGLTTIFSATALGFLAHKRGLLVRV

O=C(O)c1cc(O)c2c(c1)C(=O)c1cc(O)cc(O)c1C2=O
IC50: 31900 nM

c1ccc(Nc2nccc(-c3ccco3)n2)cc1
IC50 (fluorescence): 510 nM

O=C(Nc1ccc([N+](=O)[O-])cc1Cl)c1cc2ccccc2o1
IC50: 123 nM

O=c1[nH]c(-c2ccccc2)cnc1-c1ccccc1
IC50 (fluorescence): 140 nM

O=C(Nc1ccc(OC(F)(F)F)cc1)c1cc(Cl)ccc1O
IC50: 128 nM

O=C1c2c(O)cc(O)cc2O[C@H](c2ccc(O)cc2)[C@H]1O
IC50: 68100 nM

COc1cccc(CNc2nc3ccc(C)cc3n3cnnc23)c1
IC50 (fluorescence): 180 nM

C#CCOc1ccc(/C=C/C(=O)N2CCc3ccccc3C2)cc1OC
IC50 (fluorescence): 540 nM

O=c1cc(-c2ccc(O)cc2)oc2c([C@@H]3O[C@H](CO)[C@@H](O)[C@H](O)[C@H]3O)c(O)cc(O)c12
IC50: 34100 nM

COc1cc(/C=C/C(=O)N2CCC(Cc3ccccc3)CC2)ccc1OCc1ccccc1
IC50 (fluorescence): 3800 nM

O=C1C[C@@H](c2ccc(O)cc2)Oc2cc(O)cc(O)c21
IC50: 270 nM

CSc1ccc(CNc2nc3ccccc3n3cnnc23)cc1
IC50 (fluorescence): 250 nM

O=c1c(O)c(-c2ccc(O)c(O)c2)oc2cc(O)ccc12
IC50: > 100000 nM

CCn1c(-c2nc3cc(C(=O)N4CCC[C@@H](N)C4)cc(OC)c3n2C)cc2cccnc21
IC50: 25100 nM

COc1cc(/C=C/C(=O)N2CCc3ccccc3C2)ccc1OCc1ccccc1
IC50 (fluorescence): 3100 nM

O=C(/C=C/c1ccc(O)cc1)c1ccc(O)cc1O
IC50: 510 nM
